{"source": "PubChem BioAssay", "note": "The source made the active and inactive calls.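 Rule for the calls, unless noted: active = signal rise over 3 SD above mean of control wells given weak agonist, in both repeats and first screen; inactive = the rest.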", "data": [{"system": "not listed separately", "assay": "calcium flux inhibitors in TRPC4/5HT1a cells, confirmation, counter-screen for TRPC4 inhibitor project, cell-based, second counter screen, HEK293 TRPC4/5HT1a, Fluo-4 (AID 434978;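 active = primary screen active whose calcium signal fell more than 3 SD beyond the full-serotonin control mean in both duplicate plates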;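 note: serotonin given first at submaximal then at maximal dose after compound preincubation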)", "settings": "Fluo-4 calcium flux, at 10 µM, serotonin added to trigger calcium flux; hits give high values", "how_it_was_run": "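System: HEK293 line stably carrying TRPC4 plus 5HT1a receptor. Schedule: 110 s each for compound, submaximal and ECmax serotonin. Technique: kinetic Fluo-4 fluorescence readout of calcium flux. Replication: duplicate plates.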", "values": [{"molecule": "CNCCCOc1ccc2c(c1)CCC2", "outcome": "inactive"}, {"molecule": "CCN(CCCNS(=O)(=O)c1cc(-c2cc(C)no2)ccc1C)Cc1ccccc1", "outcome": "inactive"}, {"molecule": "CCOC(=O)c1oc2ccc(OC)cc2c1NC(=O)CN1CCN(C)CC1", "outcome": "inactive"}, {"molecule": "COc1ccc(C(CNC(=O)c2cc(SC)ccc2Cl)N(C)C)cc1", "note": "(configuration not stated)", "outcome": "inactive"}, {"molecule": "O=C(NCCc1ccccn1)C(F)(F)C(F)(F)C(F)(F)C(F)(F)C(F)(F)C(F)F", "outcome": "inactive"}, {"molecule": "CCCCCSc1nnc2c(n1)OC(c1cccn1C)N(C(C)=O)c1ccccc1-2", "note": "(configuration not stated)", "outcome": "inactive"}, {"molecule": "COc1ccc(-c2cc(C#N)nc(N3CCNCC3)n2)cc1", "outcome": "inactive"}, {"molecule": "Cc1ccccc1NC(=S)NCCc1ccccn1", "outcome": "inactive"}, {"molecule": "Cn1c(CN2CCN(c3cccc(Cl)c3)CC2)nc2ccccc21", "outcome": "inactive"}, {"molecule": "O=C(Cn1c(-c2ccccc2)c[n+]2ccsc12)c1ccc(Br)cc1", "outcome": "inactive"}, {"molecule": "CCn1c(N2CCN(Cc3ccc([N+](=O)[O-])cc3)CC2)nc2ccccc21", "outcome": "inactive"}, {"molecule": "CN(C)C(CNC(=S)Nc1ccc(F)cc1)c1cccnc1", "note": "(configuration not stated)", "outcome": "inactive"}, {"molecule": "COc1ccc(C(=O)NC(=S)NNC(=O)c2c(-c3ccccc3)noc2C)cc1OC", "outcome": "inactive"}, {"molecule": "CC1CC(C)CN(CCCNC(=O)COc2cc(=O)n(C)c3ccccc23)C1", "note": "(configuration not stated)", "outcome": "inactive"}, {"molecule": "CN(C)CCCN(C(=O)c1ccc(C(=O)c2ccccc2)cc1)c1nc2ccc(F)cc2s1", "outcome": "inactive"}, {"molecule": "CCCCN(CC)CCNC(=O)c1cc2cc3ccc(Cl)cc3nc2o1", "outcome": "inactive"}, {"molecule": "COc1ccc(C(=O)NC(=S)NNC(=O)CCc2ccccc2)cc1", "outcome": "inactive"}, {"molecule": "CCN(CC)CCSc1nc2ccc(OC)cc2[nH]1", "outcome": "inactive"}, {"molecule": "Cc1ccc(C)c(OCCCCn2ccnc2)c1", "outcome": "inactive"}, {"molecule": "Cc1nc(/N=C(\\N)NC(=O)NC2CCCCC2)nc2ccccc12", "outcome": "inactive"}, {"molecule": "COC(=O)[C@@]1(Cc2ccc(F)cc2)[C@H]2c3cc(C(=O)N(C)C)n(CCc4ccccn4)c3C[C@H]2CN1C(=O)c1ccccc1", "outcome": "inactive"}, {"molecule": "O=C(CNS(=O)(=O)c1ccc2ccccc2c1)NCCc1ccccn1", "outcome": "inactive"}]}, {"system": "TRPC4 (mouse), co-expressed with 5HT1a in HEK293", "assay": "calcium flux potentiators in TRPC4/5HT1a cells, confirmation, counter-screen for TRPC4 potentiator project, cell-based, second counter screen, HEK293 TRPC4/5HT1a, Fluo-4 (AID 434979)", "settings": "Fluo-4 calcium flux, at 10 µM, serotonin added at its EC20 dose; hits give high values", "values": [{"molecule": "CN1CCC(CNC(=O)Nc2ccccc2)(c2ccccc2)CC1", "outcome": "inactive"}, {"molecule": "Cc1ccc(C)c(OCCCCCn2ccnc2)c1", "outcome": "inactive"}, {"molecule": "CN(C)C(CNC(=O)c1ccc2ccccc2n1)c1ccccc1", "note": "(configuration not stated)", "outcome": "inactive"}, {"molecule": "CCn1cc(CN2CCC(n3nccc3NC(=O)CCOc3ccccc3)CC2)cn1", "outcome": "inactive"}, {"molecule": "CCOC(=O)C1(CCOc2ccccc2)CCN(Cc2cnc(C)s2)CC1", "outcome": "inactive"}, {"molecule": "CCN1CCN(c2ccc(S(=O)(=O)N3CCOCC3)cc2NC(=O)C(C)Oc2cccc(Cl)c2)CC1", "note": "(configuration not stated)", "outcome": "inactive"}, {"molecule": "CN(CCc1nc2ccc(Cl)cc2[nH]1)Cc1nc(CC2CC2)no1", "outcome": "inactive"}, {"molecule": "COc1ccccc1CCC(=O)Nc1cc(S(=O)(=O)N2CCCCC2)ccc1N1CCN(C)CC1", "outcome": "inactive"}, {"molecule": "CCCCC(=O)NNC(=S)NC(=O)c1ccc(C)cc1", "outcome": "inactive"}, {"molecule": "Cc1ccc(C2N(c3ccc(Cl)c(Cl)c3)C(=O)C3CCCN32)o1", "note": "(configuration not stated)", "potentiation": "20% (active)"}, {"molecule": "COc1ccccc1N1CCN(C(c2cccs2)C(C)NC(=O)c2cccs2)CC1", "note": "(configuration not stated)", "outcome": "inactive"}, {"molecule": "O=C(Nc1nnc(-c2ccccc2Cl)o1)c1nc2ccccc2s1", "outcome": "inactive"}, {"molecule": "CCOC(=O)C1(CC2CCCCO2)CCN(Cc2c(C)cc(C)cc2-n2cccn2)CC1", "note": "(configuration not stated)", "outcome": "inactive"}, {"molecule": "Cc1ccccc1OCC(=O)NNC(=S)NC(=O)c1ccco1", "outcome": "inactive"}, {"molecule": "Cc1ccc(C2(O)CN(c3ccccc3C)C3=[N+]2CCS3)cc1", "note": "(configuration not stated)", "outcome": "inactive"}, {"molecule": "Cc1ccccc1C(=O)NNC(=S)NC(=O)c1ccccc1", "outcome": "inactive"}, {"molecule": "Cc1ccc(C(=O)NC(=S)NNC(=O)c2ccccc2)cc1", "outcome": "inactive"}, {"molecule": "Fc1ccc(-c2nnc(CN3CCN(c4ncc(C(F)(F)F)cc4Cl)CC3)o2)cc1", "outcome": "inactive"}, {"molecule": "CNCCCOc1ccc2c(c1)CCC2", "outcome": "inactive"}, {"molecule": "CCN(CCCNS(=O)(=O)c1cc(-c2cc(C)no2)ccc1C)Cc1ccccc1", "outcome": "inactive"}, {"molecule": "CCOC(=O)c1oc2ccc(OC)cc2c1NC(=O)CN1CCN(C)CC1", "outcome": "inactive"}, {"molecule": "COc1ccc(C(CNC(=O)c2cc(SC)ccc2Cl)N(C)C)cc1", "note": "(configuration not stated)", "outcome": "inactive"}, {"molecule": "O=C(NCCc1ccccn1)C(F)(F)C(F)(F)C(F)(F)C(F)(F)C(F)(F)C(F)F", "outcome": "inactive"}, {"molecule": "CCCCCSc1nnc2c(n1)OC(c1cccn1C)N(C(C)=O)c1ccccc1-2", "note": "(configuration not stated)", "outcome": "inactive"}, {"molecule": "COc1ccc(-c2cc(C#N)nc(N3CCNCC3)n2)cc1", "outcome": "inactive"}, {"molecule": "Cc1ccccc1NC(=S)NCCc1ccccn1", "outcome": "inactive"}, {"molecule": "Cn1c(CN2CCN(c3cccc(Cl)c3)CC2)nc2ccccc21", "outcome": "inactive"}, {"molecule": "O=C(Cn1c(-c2ccccc2)c[n+]2ccsc12)c1ccc(Br)cc1", "outcome": "inactive"}, {"molecule": "CCn1c(N2CCN(Cc3ccc([N+](=O)[O-])cc3)CC2)nc2ccccc21", "potentiation": "18.3% (active)"}, {"molecule": "CN(C)C(CNC(=S)Nc1ccc(F)cc1)c1cccnc1", "note": "(configuration not stated)", "outcome": "inactive"}, {"molecule": "COc1ccc(C(=O)NC(=S)NNC(=O)c2c(-c3ccccc3)noc2C)cc1OC", "outcome": "inactive"}, {"molecule": "CC1CC(C)CN(CCCNC(=O)COc2cc(=O)n(C)c3ccccc23)C1", "note": "(configuration not stated)", "potentiation": "26.9% (active)"}, {"molecule": "CN(C)CCCN(C(=O)c1ccc(C(=O)c2ccccc2)cc1)c1nc2ccc(F)cc2s1", "outcome": "inactive"}, {"molecule": "CCCCN(CC)CCNC(=O)c1cc2cc3ccc(Cl)cc3nc2o1", "potentiation": "40.5% (active)"}, {"molecule": "COc1ccc(C(=O)NC(=S)NNC(=O)CCc2ccccc2)cc1", "outcome": "inactive"}, {"molecule": "CCN(CC)CCSc1nc2ccc(OC)cc2[nH]1", "outcome": "inactive"}, {"molecule": "Cc1ccc(C)c(OCCCCn2ccnc2)c1", "outcome": "inactive"}, {"molecule": "Cc1nc(/N=C(\\N)NC(=O)NC2CCCCC2)nc2ccccc12", "outcome": "inactive"}, {"molecule": "COC(=O)[C@@]1(Cc2ccc(F)cc2)[C@H]2c3cc(C(=O)N(C)C)n(CCc4ccccn4)c3C[C@H]2CN1C(=O)c1ccccc1", "outcome": "inactive"}, {"molecule": "O=C(CNS(=O)(=O)c1ccc2ccccc2c1)NCCc1ccccn1", "outcome": "inactive"}]}]}
